Screens (PubChem BioAssay)
FID counter – compounds displacing fluorescent DNA intercalator, primary screen, artefact control for HCV NS3 helicase inhibitor project, biochemical, FID fluorescence. DNA fluorescent intercalator displacement. inhibition, % at 7.9 µM. 0.17% of 290,000 active. AID 1845, 2009; in the data active = inhibition above about 37%;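 note: 0% = vehicle and 100% = reference compound; higher means more ethidium bromide displaced from hairpin DNA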
DDE Tn6 FP inh – inhibitors of Tn6 peptide binding to fibrin DD(E), primary screen, biochemical, fluorescence polarization, human fibrin, Tn6 probe; Fibrinogen beta chain (Homo sapiens), P02675; Fibrin DD(E) TRITC-Tn6 fluorescence polarization displacement; inhibition, % at 8.3 µM; 0.21% of 370,000 active;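 active = inhibition above a per-campaign cutoff: mean of compounds within control limits plus 3 SD, cut at about 15% in these data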;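 note: 0% = median of all compound wells on the plate and 100% = blocking peptide control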
Target sequence (P02675 whole entry, looked up): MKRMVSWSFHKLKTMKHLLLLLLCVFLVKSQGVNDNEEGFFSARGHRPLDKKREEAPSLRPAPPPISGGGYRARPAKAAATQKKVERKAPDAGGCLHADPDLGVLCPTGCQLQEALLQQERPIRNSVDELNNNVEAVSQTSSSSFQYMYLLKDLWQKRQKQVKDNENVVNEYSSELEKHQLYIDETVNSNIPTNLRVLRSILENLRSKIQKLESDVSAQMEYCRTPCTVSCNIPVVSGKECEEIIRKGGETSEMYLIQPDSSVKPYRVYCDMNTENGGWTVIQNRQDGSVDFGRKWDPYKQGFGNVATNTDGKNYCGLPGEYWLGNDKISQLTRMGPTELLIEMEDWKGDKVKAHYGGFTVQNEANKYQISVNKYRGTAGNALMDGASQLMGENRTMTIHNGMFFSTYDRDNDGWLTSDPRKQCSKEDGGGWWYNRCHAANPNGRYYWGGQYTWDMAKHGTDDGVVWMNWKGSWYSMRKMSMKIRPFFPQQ
PLC-beta3 inh – human PLC-beta3 inhibitors, primary screen, biochemical, fluorescence. 1-phosphatidylinositol 4,5-bisphosphate phosphodiesterase beta-3 (Homo sapiens), Q01970. Purified PLC-beta3, fluorogenic substrate. inhibition, % at 12.2 µM. 0.18% of 370,000 active. AID 720704, 2013; in the data active = inhibition above about 11%;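 note: 0% = median of compound wells on plate and 100% = full blocker control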
PLC-gamma1 inh – PLC-gamma1 enzyme inhibitors, primary screen, biochemical, fluorescence, purified enzyme. 1-phosphatidylinositol 4,5-bisphosphate phosphodiesterase gamma-1 (Homo sapiens), P19174. fluorogenic substrate. inhibition, % at 12.2 µM. 0.84% of 370,000 active
DDE Tn7 FP inh – inhibitors of Tn7 peptide binding to fibrin DD(E), primary screen, biochemical, fluorescence polarization, human fibrin, Tn7 probe | Fibrinogen beta chain (Homo sapiens), P02675 | FP displacement of FITC-Tn7 peptide from fibrin DD(E); 0% = median of compound wells per plate | inhibition, % at 8.3 µM | 0.13% of 370,000 active;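 active = inhibition above the mean of compounds falling within the control limits plus 3 SD of them, cut at about 14% in these data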;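 note: 0% = plate median of compound wells and 100% = 10 µM Aha-Tn7 peptide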
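Also added: labelled Tn7 tracer, 0.1 µM; Assay system: human fibrin DD(E) protein; Amount: 2 µM fibrin DD(E); Schedule: 10 min compound pre-incubation, 3 h probe incubation at room temperature; Repeats: one replicate per compound; Read-out basis: percent inhibition; Measured by: fluorescence polarization of the labelled Tn7 tracer.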
PLCg1 ctr – PLC-gamma1 enzyme inhibitors, counter-screen for PLC-beta3 inhibitor project, biochemical, fluorescence | inhibition, % at 12.3 µM | 3.1% of 3,300 active | shares compounds with PLC-gamma1 inh | purified PLC-gamma1, fluorogenic substrate
PLCbeta3 conf – PLC-beta3 inhibitor confirmation, biochemical, fluorescence, purified enzyme | shares compounds with PLC-gamma1 inh | fluorogenic substrate fluorescence | inhibition, % at 12.3 µM | 1% of 3,300 active; in the data active = inhibition above about 11%
* hit, by the source's call; . = not tested or not shown. Shown are actives, neighbours in structure and some others; about 1.4% of the full set was active somewhere. Cut-off read from the data, not from the text of the source, unless noted: active = inhibition above about 9.5%; inactive = the rest.

SMILES	FID counter	DDE Tn6 FP inh	PLC-beta3 inh	PLC-gamma1 inh	DDE Tn7 FP inh	PLCg1 ctr	PLCbeta3 conf
COc1ccc(N(CC(=O)NCc2cccnc2)S(=O)(=O)c2ccccc2[N+](=O)[O-])c(OC)c1	2	-2	2	-1	-1	.	.
O=C(/C=C/Nc1ccc(F)cc1F)c1ccc(Br)cc1	.	0	1	12*	0	-67	-60
COc1ncccc1C(=O)NC1CCCc2c1cnn2-c1ccc(C)c(C)c1 (configuration not stated)	-54	-2	-12	-3	3	.	.
COC(=O)c1cccc(NC(=O)Cc2ccccc2[N+](=O)[O-])c1C	-4	4	3	-1	4	.	.
Cc1ccccc1NC(=S)NCCC(c1ccccc1)c1ccccc1	-21	-3	2	10*	-5	0	-1
COc1ccccc1C(=O)Oc1cc(N)n(S(=O)(=O)c2ccc(C)cc2)n1	-8	5	2	2	-1	.	.
CCN(CC)c1ccc2cc(C=O)c(=O)oc2c1	-2	4	-75	-57	-63	.	.
CCNC(=O)COC(=O)C1CCN(S(=O)(=O)c2ccc3c(c2)OCCO3)CC1	.	-7	-4	10*	-2	-4	-1
C#CCOCCOCCOCCNc1nc(N2CCN(C(=O)[C@H]([C@@H](C)CC)n3cc([C@@H](N)CO)nn3)CC2)nc(N2CCN(C(=O)[C@H](CCCCN)n3cc([C@@H](N)CO)nn3)CC2)n1	.	-5	5	5	-1	.	.
CCOC(=O)N1CCN(C(=O)c2ccc(N(Cc3ccc(C)cc3)S(C)(=O)=O)cc2)CC1	-31	-3	10	12*	-7	-6	-6
O=C(Nc1nnc([C@H]2C[C@H](O)[C@@H](CO)O2)s1)NC(c1ccccc1)c1ccccc1	.	-1	3	12*	-1	-8	-4
Cc1ccc(NC(=O)Cn2c(=O)cnc3ccccc32)cc1S(=O)(=O)N1CCCCC1	.	-3	-19	-9	2	.	.
Cc1ccc(C)c(NC(=O)c2ccc3ccccc3n2)c1	-2	1	-3	2	-3	.	.
CCOc1cccc(CN2CCCC(CCC(=O)NCc3ccccc3F)C2)c1O (configuration not stated)	1	5	11*	11*	1	-6	0
CSc1ncccc1C(=O)NC1CCCc2c1cnn2-c1ccc(C)c(C)c1 (configuration not stated)	-59	-5	-8	11*	-1	2	0
c1csc(CNCCN2CCOCC2)c1	2	4	1	12*	1	-6	-3
Cc1cnc2ccc(F)cc2c1	.	1	6	12*	2	-5	-4
Cc1ccc(C(=O)c2cc(C)sc2NC(=O)CN2CCN(C(=O)c3ccco3)CC2)cc1	-5	5	3	4	-4	.	.
COC(=O)c1ccc(C2/C(=C(/O)c3ccc(OC)cc3)C(=O)C(=O)N2CC2CCCO2)cc1 (configuration not stated)	-18	-3	4	0	0	.	.
O=C(C[C@@H]1C/C=C\C[C@H](Cc2ccc(F)cc2)C(=O)OC[C@H]2CCCN2C1=O)NCCO	.	-2	3	10*	0	-8	-2
CCCC(=O)NC(c1ccco1)c1cc([N+](=O)[O-])c2cccnc2c1O (configuration not stated)	-3	4	4	14*	-3	0	-4
CCOc1ccc(NC(=O)NCc2ccc3c(c2)OCO3)cc1	-3	-4	-7	9.5*	2	-8	-4
CC(C)Oc1ccc(C(=O)NC2CCCCC2)cc1	-25	-1	1	3	-8	.	.
CCc1ccc(NC(=O)c2cccc(NC3=NC4CS(=O)(=O)CC4S3)c2)cc1 (configuration not stated)	-16	-3	1	1	-5	.	.
Cc1cc(NC(=O)CCCC(=O)O)nc(C)n1	4	2	5	10*	4	-2	-1
SMILES	FID counter	DDE Tn6 FP inh	PLC-beta3 inh	PLC-gamma1 inh	DDE Tn7 FP inh	PLCg1 ctr	PLCbeta3 conf
S=C(Nc1ccccc1)Nc1ccccn1	.	4	4	1	1	.	.
N#Cc1c(NC(=O)c2ccco2)sc2c1CCC2	-8	-4	-26	-16	1	.	.
CCCCCCOc1ccc(C(=O)O)cc1C#N	-25	-5	-5	9.8*	-9	-4	-4
COc1cccc(NC(=O)CN(C)C(=O)CN2C(=O)NC3(CCCC3)C2=O)c1	.	-8	-9	2	5	.	.
CCOc1ncccc1C(=O)NCCN1C(=O)S/C(=C/c2cccs2)C1=O	-1	0	9	13*	-3	-2	2
CC(C)C(=O)Nc1nnc(SCC(=O)NC2CC2)s1	7	2	0	0	2	.	.
Cc1ccc(S(=O)(=O)N2[C@H](CC(=O)c3ccccc3)OC[C@@H]2C)cc1	.	2	2	2	-4	.	.
COc1ccc(/C=N/Nc2nc(Nc3ccccc3)nc(N3CCCC3)n2)cc1[N+](=O)[O-]	-5	2	-4	-2	-5	.	.
Cc1cccc(CC2S/C(=N/N=C/c3ccco3)N(c3ccccc3)C2=O)c1 (configuration not stated)	-5	-6	4	11*	-8	0	-1
CCC(C)NS(=O)(=O)c1ccc(NS(C)(=O)=O)cc1 (configuration not stated)	-3	-1	2	4	6	.	.
O=Cc1c[nH]c2ncccc12	-6	-7	-7	10*	1	-5	-2
O=C(Nc1ccc([N+](=O)[O-])cc1)Nn1cnnc1	-2	1	4	12*	-3	-3	-3
Cc1cc(N2CCN(C(=O)Oc3ccc(-c4ccccc4)cn3)CC2)c2ccccc2n1	.	-1	0	12*	-5	2	-2
COc1ccc(OC)c(NC(=S)NCCC(c2ccccc2)c2ccccc2)c1	-4	-11	2	3	1	.	.
